# Assay results collected from several papers.
# Protocols differ between the studies behind these lines.
# Target: Serine/threonine-protein kinase PAK 1 (PAK1, Homo sapiens, UniProt Q13153)
SMILES,effect on,action,method,concentration,endpoint,value
Nc1ncnc2occ(-c3ccc(NC(=O)Nc4cc(C(F)(F)F)ccc4F)cc3)c12,cell-free assay,inhibitor,,20 µM,remaining signal,41%
CC/C(=N\NC(=O)NCc1cccc(O)c1)c1ccc(O)c(C)c1O,enzyme activity,inhibitor,,0.1 µM,inhibition,-6.4%
Cc1ccc(Nc2nccc(N(C)c3ccc4c(C)n(C)nc4c3)n2)cc1S(N)(=O)=O,cell-free assay,inhibitor,,0.5 µM,remaining signal,89.1%
Cc1c(NC(=O)c2cc(C(N)=O)nc3cc(F)ccc23)c(C(F)(F)F)nn1Cc1ccc(C(C)(C)C)cc1,cell-free assay,,competition with immobilised ligand,1 µM,remaining binding,98%
Cc1cnc(NC2CCOCC2)nc1-n1cnc(C(=O)NC(CN)c2cc(F)cc(Cl)c2)c1 (centres unmarked),enzyme activity,inhibitor,radiometric,1 µM,remaining activity,51%
CC(C)(O)[C@H]1CC[C@H](Nc2ccc3ncc(-c4cccc(C(F)(F)F)c4)n3n2)CC1,enzyme activity,inhibitor,,1 µM,remaining activity,92.7%
Cc1c(C(=O)O)cc(-c2ccc(C3CCNCC3)cc2)c2ccc(-c3ccc(C(F)(F)F)cc3)cc12,cell-free assay,,competition with immobilised ligand,1 µM,remaining binding,100%
CN(C)C1CCN(CC#Cc2nn(C3CCCC3)c3nc(NCc4ccccc4)ncc23)C1 (centres unmarked),enzyme activity,inhibitor,FRET,10 µM,inhibition,1%
CC(C)(C)c1nc2c(s1)c1nc(N)ncc1c1ccc(NS(=O)(=O)c3c(F)cccc3F)c(F)c12,enzyme activity,inhibitor,radiometric,1 µM,remaining activity,93%
Cc1cc(NC(=O)c2cccc3cc(-c4cccc5[nH]nc(N)c45)ccc23)ccc1F,enzyme activity,inhibitor,,0.1 µM,activity vs control,94%
COc1cc2ncnc(Nc3ccc(Oc4ccccc4)c(C)c3C)c2cc1OC,enzyme activity,inhibitor,,1 µM,inhibition,5%
O=C1NC(=O)c2cc(Nc3ccc(F)cc3)c(Nc3ccc(F)cc3)cc21,cell-free assay,,,0.5 µM,remaining signal,95.5%
CS(=O)(=O)N1CCCC(NC(=O)[C@H](CCC2CCCCC2)NC(=O)c2ccc(CNC(=O)c3cnc4ccccn34)cc2)C1 (some centres unmarked),cell-free assay,,competition with immobilised ligand,0.1 µM,remaining binding,82%
COc1cc2ncnc(Nc3ccc(F)c(Cl)c3)c2cc1OCCCN1CCOCC1,cell-free assay,,,0.5 µM,remaining signal,104%
CCOC(=O)c1cc2cc(-c3cc(C(=O)NCc4ccc(C(=O)O)cc4)nn3C)ccc2[nH]1,cell-free assay,,competition with immobilised ligand,0.1 µM,remaining binding,92%
Cc1ccc(C(=O)NCc2ccsc2)cc1C#Cc1cn(C(C)C)c2ncnc(N)c12,enzyme activity,inhibitor,,1 µM,activity vs control,82%
COc1ccc2c(c1)O[C@H](c1ccc(OC)c(OC)c1)C[C@@H]2NC(=O)C1(c2ccc3c(c2)OC(F)(F)O3)CC1,cell-free assay,,competition with immobilised ligand,1 µM,remaining binding,100%
O=C(Nc1cnn(-c2csc(C(=O)NC3COC3)c2)c1)Nc1ccccc1Cl,enzyme activity,inhibitor,,5 µM,remaining activity,106%
O=C1CCc2cc(Nc3cc(OC4CCOCC4)c([N+](=O)[O-])cc3Cl)ccc2N1,cell-free assay,,competition with immobilised ligand,1 µM,remaining binding,88%
O=C(CSc1nc2nccnc2c(=O)n1CCc1ccccc1)Nc1nccs1,enzyme activity,inhibitor,,10 µM,inhibition,19%
